Test results published in ChEMBL document CHEMBL3997823, “New homoisoflavonoid analogues protect cells by regulating autophagy” (Bioorg Med Chem Lett, 2017).
Activity calls are given as the source filed them. No cut-off for these calls is given here.

Legend:
H9c2 [1] = experiment: Cardioprotective activity against H2O2-induced injury in rat H9C2 cells assessed as increase in cell viability preincubated for 24 hrs followed by H2O2 addition measured after 24 hrs by MTT assay
SH-SY5Y [2] = experiment: Neuroprotective activity against MPP+-induced injury in human SH-SY5Y cells assessed as cell viability at 5 uM preincubated for 16 hrs followed by MPP+ addition measured after 8 hrs (reference value: 40.71 to 55.85%); assay type: functional; settings: read-out: Activity
SH-SY5Y [3] = experiment: Neuroprotective activity against MPP+-induced injury in human SH-SY5Y cells assessed as cell viability at 50 uM preincubated for 16 hrs followed by MPP+ addition measured after 8 hrs (reference value: 40.71 to 55.85%); assay type: functional; settings: read-out: Activity
SH-SY5Y [4] = experiment: Induction of autophagy in human SH-SY5Y cells transfected with GFP-LC3 at 5 uM by MDC staining-based fluorescence microscopic method; assay type: functional, cell-based
SH-SY5Y [5] = experiment: Induction of autophagy in human SH-SY5Y cells at 12.5 to 50 uM after 24 by MDC staining-based flow cytometric method; assay type: functional, cell-based
How it was run: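 SH-SY5Y cells were treated with compound for the indicated times, then stained with monodansylcadaverine. The MDC-positive cell ratio was measured by flow cytometry as the quantitative autophagy read-out.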

H9c2 [6] = experiment: Cardioprotective activity against H2O2-induced injury in […] H9C2 cells assessed as increase in cell viability preincubated for 24 hrs followed by H2O2 addition measured after 24 hrs by MTT assay; assay type: functional, cell-based; settings: Rattus norvegicus
How it was run: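 H9c2 cardiomyocytes injured with H2O2; cell viability read-out, with diazoxide as positive control.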

[7] = Cytotoxicity against human SH-SY5Y cells assessed as inhibition of cell growth at 50 uM after 72 hrs by MTT assay relative to control; assay type: cell-based
[8] = Cytotoxicity against human MCF7 cells assessed as inhibition of cell growth at 50 uM after 72 hrs by MTT assay relative to control; assay type: cell-based

SMILES	EC50 (H9c2 [1])	viability at 5 µM (SH-SY5Y [2])	viability at 50 µM (SH-SY5Y [3])	other results
COc1ccccc1Cc1coc2cccc(O)c2c1=O	> 100 µM			
O=c1c(Cc2ccc(C(F)(F)F)cc2)coc2cc(O)cc(O)c12	12.7 µM			
COc1ccc(Cc2coc3cc(O)ccc3c2=O)cc1	32.1 µM			
COc1ccc(Cc2coc3cc(OC(=O)N(C)C)cc(O)c3c2=O)cc1	19.9 µM	42.5%	35.5%	
COc1ccc(Cc2coc3cc(OCCCCCl)cc(O)c3c2=O)cc1	> 100 µM			
COc1cc(OC)c2c(=O)c(Cc3ccc(Cl)c(Cl)c3)coc2c1	23.8 µM	62.4%	48.9%	Activity (SH-SY5Y [4]): Active
COc1ccc(Cc2coc3cccc(O)c3c2=O)cc1	> 100 µM			
COc1ccc(Cc2coc3cc(OC(C)=O)cc(O)c3c2=O)cc1	> 100 µM			
COc1cccc(Cc2coc3cc(O)cc(O)c3c2=O)c1	> 100 µM			
COc1ccccc1Cc1coc2cc(O)cc(O)c2c1=O	24.4 µM			
COc1ccc(Cc2coc3cc(O)cc(O)c3c2=O)cc1	> 100 µM			
COc1cc(OC)c2c(=O)c(Cc3cccs3)coc2c1	74.3 µM	37.8%	42.2%	
COc1ccc(Cc2coc3cc(OC)cc(OC)c3c2=O)cc1	> 100 µM			
COc1ccc(Cc2coc3cc(OCC=C(C)C)cc(O)c3c2=O)cc1	> 100 µM			
COc1ccc(Cc2coc3cc(OCCCl)cc(O)c3c2=O)cc1	> 100 µM			
COc1ccc(Cc2coc3cc(O)cc(O)c3c2=O)cc1OC	12.1 µM	60.3%	60.9%	Activity (SH-SY5Y [4]): Active; Activity (SH-SY5Y [5]): Active
COc1ccccc1Cc1coc2cc(O)ccc2c1=O	12.7 µM	38.1%	37.5%	
CCC(=O)Oc1cc(O)c2c(=O)c(Cc3ccc(OC)cc3)coc2c1	> 100 µM			
COc1cc(OC)c2c(=O)c(Cc3ccc(C(F)(F)F)cc3)coc2c1	> 100 µM			
COc1cc(OC)c(OC)cc1Cc1coc2cc(O)cc(O)c2c1=O		62.1%	48.4%	EC50 (H9c2 [6]): 15.7 µM; inhibition at 72 h, 50 µM [7]: 15.3%; inhibition at 72 h, 50 µM [8]: 49.5%
